# Assay results: ChEMBL document CHEMBL1128473, “[(Biaryloxy)alkyl]isoxazoles: picornavirus inhibitors” (J Med Chem, 1995)
# Legend:
# Type in all cases: functional
# Human rhinovirus sp. [1] = assay: Concentration inhibiting 50% of the serotypes tested to 50% of the viral concentration of untreated controls following 72 hr of exposure
# In short: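 Tissue culture infectious dose (TCID50) assay against a panel of 10 human rhinovirus serotypes. For each serotype, the viral concentration was compared with untreated controls after 72 h of compound exposure. MIC50 is the compound concentration at which half of the serotypes tested are reduced to 50% of the untreated-control viral concentration.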
# Human rhinovirus sp. [2] = assay: Minimum inhibitory concentration on HRV serotype 15
# Human rhinovirus sp. [3] = assay: Minimum inhibitory concentration on HRV serotype 16
# Human rhinovirus sp. [4] = assay: Minimum inhibitory concentration on HRV serotype 19
# Human rhinovirus sp. [5] = assay: Minimum inhibitory concentration on HRV serotype 64
# Human rhinovirus sp. [6] = assay: Minimum inhibitory concentration on HRV serotype 66
# Human rhinovirus sp. [7] = assay: Minimum inhibitory concentration on HRV serotype 67
# Human rhinovirus sp. [8] = assay: Minimum inhibitory concentration on HRV serotype 68
# Human rhinovirus sp. [9] = assay: Minimum inhibitory concentration on HRV serotype 71
# Human rhinovirus sp. [10] = assay: Minimum inhibitory concentration on HRV serotype 73
# Human rhinovirus sp. [11] = assay: Minimum inhibitory concentration on HRV serotype 75
# Human rhinovirus sp. [12] = assay: Minimum inhibitory concentration on HRV serotype 76
# In short: (§1)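 Tested in a tissue culture infectious dose (TCID50) assay with 72 h compound exposure. Activity is read as the concentration that holds virus to 50% of the titer of untreated controls.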
# Human rhinovirus sp. [13] = assay: Minimum inhibitory concentration on HRV serotype 78; in short: as §1
# Human rhinovirus sp. [14] = assay: Minimum inhibitory concentration on HRV serotype 79; in short: as §1
# Human rhinovirus sp. [15] = assay: Minimum inhibitory concentration on HRV serotype 80; in short: as §1
# Human rhinovirus sp. [16] = assay: Minimum inhibitory concentration on HRV serotype 81; in short: as §1
# Human rhinovirus sp. [17] = assay: Minimum inhibitory concentration on HRV serotype 82; in short: as §1
# Human rhinovirus sp. [18] = assay: Minimum inhibitory concentration on HRV serotype 83; in short: as §1
# Human rhinovirus sp. [19] = assay: Minimum inhibitory concentration on HRV serotype 84; in short: as §1
# Human rhinovirus sp. [20] = assay: Minimum inhibitory concentration on HRV serotype 85; in short: as §1
# Human rhinovirus sp. [21] = assay: Minimum inhibitory concentration on HRV serotype 88; in short: as §1
# Human rhinovirus sp. [22] = assay: Minimum inhibitory concentration on HRV serotype 89; in short: as §1
# Human rhinovirus sp. [23] = assay: Minimum inhibitory concentration on HRV serotype 9; in short: as §1
# Human rhinovirus sp. [24] = assay: Minimum inhibitory concentration on HRV serotype 90; in short: as §1
# Human rhinovirus sp. [25] = assay: Minimum inhibitory concentration on HRV serotype 92; in short: as §1
# Human rhinovirus sp. [26] = assay: Minimum inhibitory concentration on HRV serotype 96; in short: as §1
# Human rhinovirus sp. [27] = assay: Minimum inhibitory concentration on HRV serotype T39; in short: as §1
# Human rhinovirus sp. [28] = assay: Minimum inhibitory concentration on HRV serotype 100
# Human rhinovirus sp. [29] = assay: Minimum inhibitory concentration on HRV serotype 36
# Human rhinovirus sp. [30] = assay: Minimum inhibitory concentration on HRV serotype 38
# Human rhinovirus sp. [31] = assay: Minimum inhibitory concentration on HRV serotype 39
# Human rhinovirus sp. [32] = assay: Minimum inhibitory concentration on HRV serotype 40
# Human rhinovirus sp. [33] = assay: Minimum inhibitory concentration on HRV serotype 43
# Human rhinovirus sp. [34] = assay: Minimum inhibitory concentration on HRV serotype 44
# Human rhinovirus sp. [35] = assay: Minimum inhibitory concentration on HRV serotype 46
# Human rhinovirus sp. [36] = assay: Minimum inhibitory concentration on HRV serotype 47
# Human rhinovirus sp. [37] = assay: Minimum inhibitory concentration on HRV serotype 49
# Human rhinovirus sp. [38] = assay: Minimum inhibitory concentration on HRV serotype 50
# Human rhinovirus sp. [39] = assay: Minimum inhibitory concentration on HRV serotype 51
# Human rhinovirus sp. [40] = assay: Minimum inhibitory concentration on HRV serotype 55
# Human rhinovirus sp. [41] = assay: Minimum inhibitory concentration on HRV serotype 56
# Human rhinovirus sp. [42] = assay: Minimum inhibitory concentration on HRV serotype 57
# Human rhinovirus sp. [43] = assay: Minimum inhibitory concentration on HRV serotype 58
# Human rhinovirus sp. [44] = assay: Minimum inhibitory concentration on HRV serotype 61
# Human rhinovirus sp. [45] = assay: Minimum inhibitory concentration on HRV serotype 62
# Human rhinovirus sp. [46] = assay: Minimum inhibitory concentration on HRV serotype 63
# Human rhinovirus sp. [47] = assay: Minimum inhibitory concentration on HRV serotype 20
# Human rhinovirus sp. [48] = assay: Minimum inhibitory concentration on HRV serotype 21
# Human rhinovirus sp. [49] = assay: Minimum inhibitory concentration on HRV serotype 22
# Human rhinovirus sp. [50] = assay: Minimum inhibitory concentration on HRV serotype 24
# Human rhinovirus sp. [51] = assay: Minimum inhibitory concentration on HRV serotype 25
# Human rhinovirus sp. [52] = assay: Minimum inhibitory concentration on HRV serotype 28
# Human rhinovirus sp. [53] = assay: Minimum inhibitory concentration on HRV serotype 29
# Human rhinovirus sp. [54] = assay: Minimum inhibitory concentration on HRV serotype 30
# Human rhinovirus sp. [55] = assay: Minimum inhibitory concentration on HRV serotype 32
# Human rhinovirus sp. [56] = assay: Minimum inhibitory concentration on HRV serotype 33
# Human rhinovirus sp. [57] = assay: Minimum inhibitory concentration on HRV serotype 34
# Human rhinovirus sp. [58] = assay: Minimum inhibitory concentration on HRV serotype 1A
# Human rhinovirus sp. [59] = assay: Minimum inhibitory concentration on HRV serotype 1B
# Human rhinovirus sp. [60] = assay: Minimum inhibitory concentration on HRV serotype 2
# Human rhinovirus sp. [61] = assay: Minimum inhibitory concentration on HRV serotype 11
# Human rhinovirus sp. [62] = assay: Minimum inhibitory concentration on HRV serotype 35
# Human rhinovirus sp. [63] = assay: Minimum inhibitory concentration on HRV serotype 7
# Human rhinovirus sp. [64] = assay: Minimum inhibitory concentration on HRV serotype 23
# Human rhinovirus sp. [65] = assay: Minimum inhibitory concentration on HRV serotype 53
compound,measurement,setting,value
Cc1cc(CCCOc2c(C)cc(-c3ccc(N(C)C)cc3)cc2C)on1,MIC50,Human rhinovirus sp. [1],0.66 µM
Cc1cc(CCCOc2c(C)cc(-c3ccc(F)cc3)cc2C)on1,MIC,Human rhinovirus sp. [2],0.492 µg/mL
same,MIC,Human rhinovirus sp. [3],0.058 µg/mL
same,MIC,Human rhinovirus sp. [4],0.03 µg/mL
same,MIC,Human rhinovirus sp. [5],0.07 µg/mL
same,MIC,Human rhinovirus sp. [6],0.161 µg/mL
same,MIC,Human rhinovirus sp. [7],0.118 µg/mL
same,MIC,Human rhinovirus sp. [8],0.009 µg/mL
same,MIC,Human rhinovirus sp. [9],0.025 µg/mL
same,MIC,Human rhinovirus sp. [10],0.049 µg/mL
same,MIC,Human rhinovirus sp. [11],0.037 µg/mL
same,MIC,Human rhinovirus sp. [12],0.009 µg/mL
same,MIC,Human rhinovirus sp. [13],0.018 µg/mL
same,MIC,Human rhinovirus sp. [14],0.056 µg/mL
same,MIC,Human rhinovirus sp. [15],0.031 µg/mL
same,MIC,Human rhinovirus sp. [16],0.125 µg/mL
same,MIC,Human rhinovirus sp. [17],0.187 µg/mL
same,MIC,Human rhinovirus sp. [18],0.004 µg/mL
same,MIC,Human rhinovirus sp. [19],0.042 µg/mL
same,MIC,Human rhinovirus sp. [20],0.02 µg/mL
same,MIC50,Human rhinovirus sp. [1],0.11 µM
same,MIC,Human rhinovirus sp. [21],0.006 µg/mL
same,MIC,Human rhinovirus sp. [22],0.012 µg/mL
same,MIC,Human rhinovirus sp. [23],0.08 µg/mL
same,MIC,Human rhinovirus sp. [24],0.024 µg/mL
same,MIC,Human rhinovirus sp. [25],0.014 µg/mL
same,MIC,Human rhinovirus sp. [26],0.031 µg/mL
same,MIC,Human rhinovirus sp. [27],0.035 µg/mL
same,MIC,Human rhinovirus sp. [28],0.12 µg/mL
same,MIC,Human rhinovirus sp. [29],0.009 µg/mL
same,MIC,Human rhinovirus sp. [30],0.015 µg/mL
same,MIC,Human rhinovirus sp. [31],0.078 µg/mL
same,MIC,Human rhinovirus sp. [32],0.033 µg/mL
same,MIC,Human rhinovirus sp. [33],0.072 µg/mL
same,MIC,Human rhinovirus sp. [34],0.033 µg/mL
same,MIC,Human rhinovirus sp. [35],0.058 µg/mL
same,MIC,Human rhinovirus sp. [36],0.021 µg/mL
same,MIC,Human rhinovirus sp. [37],0.037 µg/mL
same,MIC,Human rhinovirus sp. [38],0.04 µg/mL
same,MIC,Human rhinovirus sp. [39],0.009 µg/mL
same,MIC,Human rhinovirus sp. [40],0.003 µg/mL
same,MIC,Human rhinovirus sp. [41],0.038 µg/mL
same,MIC,Human rhinovirus sp. [42],0.024 µg/mL
same,MIC,Human rhinovirus sp. [43],0.013 µg/mL
same,MIC,Human rhinovirus sp. [44],0.024 µg/mL
same,MIC,Human rhinovirus sp. [45],0.154 µg/mL
same,MIC,Human rhinovirus sp. [46],0.139 µg/mL
same,MIC,Human rhinovirus sp. [47],0.019 µg/mL
same,MIC,Human rhinovirus sp. [48],0.009 µg/mL
same,MIC,Human rhinovirus sp. [49],0.02 µg/mL
same,MIC,Human rhinovirus sp. [50],0.036 µg/mL
same,MIC,Human rhinovirus sp. [51],0.077 µg/mL
same,MIC,Human rhinovirus sp. [52],0.14 µg/mL
same,MIC,Human rhinovirus sp. [53],0.03 µg/mL
same,MIC,Human rhinovirus sp. [54],0.028 µg/mL
same,MIC,Human rhinovirus sp. [55],0.098 µg/mL
same,MIC,Human rhinovirus sp. [56],0.019 µg/mL
same,MIC,Human rhinovirus sp. [57],0.02 µg/mL
same,MIC,Human rhinovirus sp. [58],0.155 µg/mL
same,MIC,Human rhinovirus sp. [59],0.024 µg/mL
same,MIC,Human rhinovirus sp. [60],0.009 µg/mL
same,MIC,Human rhinovirus sp. [61],0.007 µg/mL
same,MIC,Human rhinovirus sp. [62],0.021 µg/mL
same,MIC,Human rhinovirus sp. [63],0.006 µg/mL
same,MIC,Human rhinovirus sp. [64],0.046 µg/mL
same,MIC,Human rhinovirus sp. [65],0.889 µg/mL
